What all share (assay type): cell-based
Assay [1] concerns S37. Description: Inhibition of L-type amino acid transporter-mediated [3H]-L-histidine uptake in mouse S37 cells assessed as residual activity at 5 mM after 2 mins by liquid scintillation counting analysis relative to control.
Assay [2] deals with S37. Description: Inhibition of A-type amino acid transporter-mediated [3H]-L-histidine uptake in mouse S37 cells assessed as residual activity at 5 mM after 2 mins by liquid scintillation counting analysis relative to control.
Assay [3] deals with S37. Kind of assay: Inhibition of L-type amino acid transporter-mediated [3H]-L-histidine uptake in mouse S37 cells assessed as residual activity at 10 mM after 2 mins by liquid scintillation counting analysis relative to control. The procedure, abridged:
(§1)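 Mouse-passaged S37 ascites cells were collected 6-8 days post-transplant, washed three times and resuspended in modified Krebs-Ringer phosphate buffer. L-system uptake used [3H]-L-histidine at 0.1 mM for 2 min at 20 °C. Incubation ended on pouring into chilled buffer, followed by three centrifugations to remove entrained label. Pellet wet weight was recorded, the EtOH lysate was scintillation-counted, and results are % of control, averaging duplicate runs on triplicate samples.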

Assay [4] has as its system S37. Kind of assay: Inhibition of A-type amino acid transporter-mediated [3H]-L-histidine uptake in mouse S37 cells assessed as residual activity at 10 mM after 2 mins by liquid scintillation counting analysis relative to control. The procedure, abridged: (§2)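 S37 ascites tumor cells were harvested 6-8 days after transplanting about 0.3 mL of a 1:10 packed-cell suspension. Cells were washed three times in modified Krebs-Ringer phosphate buffer, resuspended, and incubated with [3H]-L-histidine at 10 mM (A system) for 2 min at 20 °C. Uptake was stopped in chilled buffer, and cells were spun, rinsed and weighed wet. Pellets were lysed in 95% EtOH and counted by scintillation. Results are % of control, with duplicate runs on triplicate samples.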

The subject of assay [5] is S37. Description: Inhibition of A-type amino acid transporter-mediated [3H]-L-histidine uptake in mouse S37 cells assessed as residual activity after 2 mins by liquid scintillation counting analysis relative to control. The procedure, abridged: as §2
The test system of assay [6] is S37. Kind of assay: Inhibition of L-type amino acid transporter-mediated [3H]-L-histidine uptake in mouse S37 cells assessed as residual activity after 2 mins by liquid scintillation counting analysis relative to control. The procedure, abridged: as §1

SMILES strings stand for the structures.

With `N[C@@H](CS)C(=O)O`, the Activity with S37 [1] worked out at 16%; in the assay with S37 [2], 51%.
For `CC1N[C@H](C(=O)O)CS1` (stereo partly specified) the same measures were 70% and 72%.
In the case of `CCSCC[C@H](N)C(=O)O`, the Activity is 11% in the assay with S37 [1] and 63% with S37 [2].
The matching figures for `O=C(O)[C@@H]1CSCN1`: 72% and 74%.
On to `O=C(O)C1CCSCN1` (racemic), for which the Activity in the assay on S37 [3] came out at 90%; in the assay with S37 [4] it was 85%.
On to `NC1(C(=O)O)CCSCC1`, for which the Activity amounted to 81% in the assay on S37 [5] and 31% in the assay with S37 [6].
For the compound `NC1CCSC1=O` (stereo unspecified), the results for the Activity with S37 [3] and in the assay with S37 [4] were 96% and 119%, respectively.
On to `NC(CCS)C(=O)O` (racemic), for which the Activity in the assay on S37 [3] came out at 6%; in the assay with S37 [4], 55%.
Take `CSCC[C@H](N)C(=O)O`: the Activity was determined as 11% with S37 [1] and 68% with S37 [2].
Turning to `CC1(C)N[C@H](C(=O)O)CS1`, the Activity in the assay with S37 [1] is 45%; in the assay on S37 [2], 68%.
Turning to `O=C(O)C1NCCS1` (racemic), the Activity with S37 [3] was determined as 63%; in the assay with S37 [4], 58%.
For `O=C(O)[C@@H]1CSCCN1`, the Activity with S37 [1] stood at 51%; in the assay on S37 [2], 73%.
As to `N[C@@H](CSCCSC[C@H](N)C(=O)O)C(=O)O`, the Activity amounted to 52% in the assay on S37 [1] and 70% with S37 [2].
